Reference: ChEMBL document CHEMBL1126849, “Synthesis of A-ring fluorinated derivatives of (17 alpha,20E/Z)-[125I]iodovinylestradiols: effect on receptor binding and receptor-mediated target tissue uptake” (J Med Chem, 1993)

Key:
Rattus norvegicus [1] = test: Biodistribution in kidney of immature female rat after 12 hour administration of 3 micro Ci (111 kBq) in the absence of 60 microg estradiol; format: ADME, organism-based; conditions: in vivo
Method in brief: (§1)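 Immature female Long Evans rats (21–24 days, 45–70 g), unanesthetized in retention cages, given 3 µCi (111 kBq) 125I-labeled steroid i.v. via lateral tail vein. Vehicle was ethanol diluted in saline containing 1% Tween-80, giving 9% ethanol final. The blocking group received 60 µg unlabeled estradiol co-injected. Rats were killed under ether by axillary bleeding, and tissues were KCl-washed and gamma-counted. Data are %ID/g, mean ± SE, n=3–5.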

Rattus norvegicus [2] = test: Biodistribution in kidney of immature female rat after 5 hour administration of 3 micro Ci (111 kBq) in the absence of 60 microg estradiol; format: ADME, organism-based; conditions: in vivo; method in brief: as §1
Rattus norvegicus [3] = test: Biodistribution in spleen of immature female rat after 1 hr administration of 3 micro Ci (111 kBq) in the presence of (+E2); format: ADME, organism-based; conditions: in vivo
Method in brief: (§2)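 Immature female Long Evans rats (21–24 days, 45–70 g), three to five per group, given 125I-labeled steroid (3 μCi, 111 kBq) by lateral tail vein without anesthesia. Vehicle: ethanol diluted in saline with 1% Tween-80, final ethanol 9%, 0.22 μm filtered. +E2 groups received 60 μg unlabeled estradiol co-injected. Killed under ether at set times; tissues KCl-washed, blotted, weighed, gamma counted; %ID/g, mean with SE.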

Rattus norvegicus [4] = test: Biodistribution in spleen of immature female rat after 12 hour administration of 3 micro Ci (111 kBq) in the absence of 60 microg estradiol; format: ADME, organism-based; conditions: in vivo; method in brief: as §2
Rattus norvegicus [5] = test: Biodistribution in blood of immature female rat after 12 hour administration of 3 micro Ci (111 kBq) in the absence of 60 microg estradiol; format: ADME, organism-based; conditions: in vivo; method in brief: as §1
Rattus norvegicus [6] = test: Biodistribution in uterus of immature female rat after 1 hr administration of 3 micro Ci (111 kBq) in the presence of (+E2); format: ADME, organism-based; conditions: in vivo
Method in brief: (§3)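 Immature female Long Evans rats (21–24 days, 45–70 g), 3–5 per group, unanesthetized in retention cages, given 3 μCi (111 kBq) 125I-labeled steroid by lateral tail vein. Vehicle: ethanol diluted with saline containing 1% Tween-80, final ethanol 9%. +E2 group co-injected 60 μg unlabeled estradiol (1 h only). Killed under ether; tissues KCl-washed, weighed, gamma-counted. Output: %ID/g (mean, SE) and uterus to blood or nontarget (muscle, spleen, lungs) ratios.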

Rattus norvegicus [7] = test: Biodistribution in muscle of immature female rat after 3 hour administration of 3 micro Ci (111 kBq) in the absence of 60 microg estradiol; format: ADME, organism-based, Muscle tissue; conditions: in vivo; method in brief: as §2
Rattus norvegicus [8] = test: Biodistribution in uterus of immature female rat after 5 hour administration of 3 micro Ci (111 kBq) in the absence of 60 microg estradiol; format: ADME, organism-based; conditions: in vivo; method in brief: as §3
Rattus norvegicus [9] = test: Biodistribution in lungs of immature female rat after 3 hour administration of 3 micro Ci (111 kBq) in the absence of 60 microg estradiol; format: ADME, organism-based, Lung; conditions: in vivo; method in brief: as §2
[10] = target: T1, Estrogen receptor (Mus musculus) (UniProt O08537+P19785); test: Relative binding affinity (RBA) for murine cytoplasmic estrogen receptor at 4C for 18 hr; format: protein assay
Method in brief: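 Competitive binding on murine uterine cytoplasmic extract with 20 nM [3H]estradiol and competitor steroids at 2 nM–20 μM, incubated 18 h at 0–4 °C. RBA = 100 × ratio of […] concentration giving 50% competition for specific binding. Mean of three experiments with SD.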

Rattus norvegicus [11] = test: Biodistribution in uterus / blood of immature female rat after 1 hr administration of 3 micro Ci (111 kBq) in the absence of 60 microg estradiol; format: ADME, organism-based; conditions: in vivo
Method in brief: (§4)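 Same in vivo procedure: immature female Long Evans rats (21–24 days), three to five per group, 3 μCi (111 kBq) tracer i.v. via tail vein in 9% ethanol/saline/1% Tween-80, ± 60 μg estradiol co-injected at 1 h. Uterus %ID/g (gamma counting) divided by blood, or by nontarget organ (muscle, spleen, lungs), %ID/g to give ratios.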

Rattus norvegicus [12] = test: Biodistribution in uterus / blood of immature female rat after 5 hour administration of 3 micro Ci (111 kBq) in the absence of 60 microg estradiol; format: ADME, organism-based; conditions: in vivo; method in brief: as §4
Rattus norvegicus [13] = test: Biodistribution in uterus / spleen, muscle, lungs of immature female rat after 3 hour administration of 3 micro Ci (111 kBq) in the absence of 60 microg estradiol; format: ADME, organism-based; conditions: in vivo; method in brief: as §3
Rattus norvegicus [14] = test: Biodistribution in blood of immature female rat after 1 hr administration of 3 micro Ci (111 kBq) in the presence of (+E2); format: ADME, organism-based; conditions: in vivo; method in brief: as §1
Rattus norvegicus [15] = test: Biodistribution in blood of immature female rat after 5 hour administration of 3 micro Ci (111 kBq) in the absence of 60 microg estradiol; format: ADME, organism-based; conditions: in vivo; method in brief: as §1
[16] = target: T1, Estrogen receptor (Mus musculus); test: Relative binding affinity (RBA) for murine cytoplasmic estrogen receptor at 25 degree C for 2 hr; format: protein assay
Method in brief: (§5)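 Murine uterine cytoplasmic extract incubated 2 h at 4 °C or at 25 °C with 20 nM [3H]estradiol and competitors at 2 nM–20 μM. RBA is taken as 100 × the ratio of competitor to unlabeled estradiol concentration needed for 50% competition of specific [3H]estradiol binding.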

Rattus norvegicus [17] = test: Biodistribution in uterus of immature female rat after 1 hr administration of 3 micro Ci (111 kBq) in the absence of 60 microg estradiol; format: ADME, organism-based; conditions: in vivo; method in brief: as §3
Rattus norvegicus [18] = test: Biodistribution in thyroid of immature female rat after 1 hr administration of 3 micro Ci (111 kBq) in the presence of (+E2); format: ADME, organism-based, Thyroid gland; conditions: in vivo; method in brief: as §2
Rattus norvegicus [19] = test: Biodistribution in uterus / spleen, muscle, lungs of immature female rat after 1 hr administration of 3 micro Ci (111 kBq) in the presence of (+E2); format: ADME, organism-based; conditions: in vivo; method in brief: as §4
Rattus norvegicus [20] = test: Biodistribution in spleen of immature female rat after 5 hour administration of 3 micro Ci (111 kBq) in the absence of 60 microg estradiol; format: ADME, organism-based; conditions: in vivo; method in brief: as §2
Rattus norvegicus [21] = test: Biodistribution in fat of immature female rat after 5 hour administration of 3 micro Ci (111 kBq) in the absence of 60 microg estradiol; format: ADME, organism-based, Adipose tissue; conditions: in vivo; method in brief: as §1
Rattus norvegicus [22] = test: Biodistribution in liver of immature female rat after 12 hour administration of 3 micro Ci (111 kBq) in the absence of 60 microg estradiol; format: ADME, organism-based; conditions: in vivo; method in brief: as §1
Rattus norvegicus [23] = test: Biodistribution in spleen of immature female rat after 1 hr administration of 3 micro Ci (111 kBq) in the absence of 60 microg estradiol; format: ADME, organism-based; conditions: in vivo; method in brief: as §2
Rattus norvegicus [24] = test: Biodistribution in thyroid of immature female rat after 5 hour administration of 3 micro Ci (111 kBq) in the absence of 60 microg estradiol; format: ADME, organism-based, Thyroid gland; conditions: in vivo; method in brief: as §2
Rattus norvegicus [25] = test: Biodistribution in thyroid of immature female rat after 3 hour administration of 3 micro Ci (111 kBq) in the absence of 60 microg estradiol; format: ADME, organism-based, Thyroid gland; conditions: in vivo; method in brief: as §2
Rattus norvegicus [26] = test: Biodistribution in liver of immature female rat after 1 hr administration of 3 micro Ci (111 kBq) in the presence of (+E2); format: ADME, organism-based; conditions: in vivo; method in brief: as §1
Rattus norvegicus [27] = test: Biodistribution in uterus of immature female rat after 3 hour administration of 3 micro Ci (111 kBq) in the absence of 60 microg estradiol; format: ADME, organism-based; conditions: in vivo; method in brief: as §3
[28] = target: T1, Estrogen receptor (Mus musculus); test: Relative binding affinity (RBA) for murine cytoplasmic estrogen receptor at 4C for 2 hr; format: protein assay; method in brief: as §5
Rattus norvegicus [29] = test: Biodistribution in uterus / blood of immature female rat after 1 hr administration of 3 micro Ci (111 kBq) in the presence of (+E2); format: ADME, organism-based; conditions: in vivo; method in brief: as §4
Rattus norvegicus [30] = test: Biodistribution in blood of Immature Female rat after 12 hour administration of 3 micro Ci (111 kBq) in the absence of 60 microg estradiol; format: ADME, organism-based; conditions: in vivo; method in brief: as §1

T1 sequence (O08537 whole entry, looked up): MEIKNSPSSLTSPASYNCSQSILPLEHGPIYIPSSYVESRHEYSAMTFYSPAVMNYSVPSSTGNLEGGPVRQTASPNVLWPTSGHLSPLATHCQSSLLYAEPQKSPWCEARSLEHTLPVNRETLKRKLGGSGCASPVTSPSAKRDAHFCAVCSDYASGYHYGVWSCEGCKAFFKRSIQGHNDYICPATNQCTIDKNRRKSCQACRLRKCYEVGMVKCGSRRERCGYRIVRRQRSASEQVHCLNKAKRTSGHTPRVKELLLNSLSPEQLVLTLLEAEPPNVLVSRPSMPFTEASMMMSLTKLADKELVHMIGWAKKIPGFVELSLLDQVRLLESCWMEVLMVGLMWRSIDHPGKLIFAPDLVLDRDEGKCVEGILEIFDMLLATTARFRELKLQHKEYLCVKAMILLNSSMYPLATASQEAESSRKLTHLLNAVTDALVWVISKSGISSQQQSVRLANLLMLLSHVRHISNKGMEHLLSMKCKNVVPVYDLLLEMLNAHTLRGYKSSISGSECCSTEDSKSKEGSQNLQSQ
T1 sequence (P19785 whole entry, looked up): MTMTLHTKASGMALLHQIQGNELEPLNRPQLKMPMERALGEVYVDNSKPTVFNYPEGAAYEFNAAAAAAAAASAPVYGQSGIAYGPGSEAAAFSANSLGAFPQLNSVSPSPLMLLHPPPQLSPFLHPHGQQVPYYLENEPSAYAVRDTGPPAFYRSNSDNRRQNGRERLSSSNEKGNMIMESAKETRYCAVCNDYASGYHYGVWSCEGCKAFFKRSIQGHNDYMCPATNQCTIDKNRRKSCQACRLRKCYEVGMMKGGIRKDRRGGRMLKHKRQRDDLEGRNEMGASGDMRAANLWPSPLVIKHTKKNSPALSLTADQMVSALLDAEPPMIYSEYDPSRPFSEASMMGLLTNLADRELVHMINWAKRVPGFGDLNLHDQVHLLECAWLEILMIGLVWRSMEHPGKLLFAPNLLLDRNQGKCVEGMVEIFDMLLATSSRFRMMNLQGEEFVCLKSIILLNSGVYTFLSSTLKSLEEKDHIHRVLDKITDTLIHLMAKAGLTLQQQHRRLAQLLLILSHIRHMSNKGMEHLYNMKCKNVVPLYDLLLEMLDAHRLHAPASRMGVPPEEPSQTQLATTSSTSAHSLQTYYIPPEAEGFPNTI

Row | SMILES | ID/g (Rattus norvegicus [1]) [%] | ID/g (Rattus norvegicus [2]) [%] | ID/g (Rattus norvegicus [3]) [%] | ID/g (Rattus norvegicus [4]) [%] | ID/g (Rattus norvegicus [5]) [%] | ID/g (Rattus norvegicus [6]) [%] | ID/g (Rattus norvegicus [7]) [%] | ID/g (Rattus norvegicus [8]) [%] | ID/g (Rattus norvegicus [9]) [%] | RBA [10] | uterus-to-blood ratio of %ID/g (Rattus norvegicus [11]) [%] | uterus to blood ratio (Rattus norvegicus [12]) [%] | ID/g (Rattus norvegicus [14]) [%] | ID/g (Rattus norvegicus [15]) [%] | RBA [16] | ID/g (Rattus norvegicus [17]) [%] | ID/g (Rattus norvegicus [18]) [%] | ID/g (Rattus norvegicus [20]) [%] | ID/g (Rattus norvegicus [21]) [%] | ID/g (Rattus norvegicus [22]) [%] | other results
1 | C[C@]12CC[C@@H]3c4ccc(O)c(F)c4CC[C@H]3[C@@H]1CC[C@@]2(O)/C=C\I | 0.74 | 0.58 | 0.56 | 0.43 | 0.24 | 0.86 | 0.82 | 10.22 | 0.85 | 66.9 | 15.19 | 22.6 | 0.55 | 0.47 | 203 | 10.44 | 50.6 | 0.4 | 1.71 | 1.78 | Uterus to nontarget tissue (spleen, muscle, lungs) uptake ratio (Rattus norvegicus [13]): 12.16%; uterus-to-nontarget tissue uptake ratio (Rattus norvegicus [19]): 1.21%; ID/g (Rattus norvegicus [23]): 1.02%; ID/g (Rattus norvegicus [24]): 117%; ID/g (Rattus norvegicus [25]): 87.39%; ID/g (Rattus norvegicus [26]): 3.04%; ID/g (Rattus norvegicus [27]): 7.96%; RBA [28]: 47.4; uterus/blood %ID/g ratio (Rattus norvegicus [29]): 1.65%
2 | C[C@]12CC[C@@H]3c4cc(F)c(O)cc4CC[C@H]3[C@@H]1CC[C@@]2(O)/C=C\I | 0.14 | 0.3 | 1 | 0.17 | 0.17 | 0.68 | 0.28 | 3.67 | 0.39 | 53.7 | 7.34 | 12.09 | 0.58 | 0.3 | 99 | 4.41 | 36.11 | 0.2 | 1.13 | 0.81 | Uterus to nontarget tissue (spleen, muscle, lungs) uptake ratio (Rattus norvegicus [13]): 17.64%; uterus-to-nontarget tissue uptake ratio (Rattus norvegicus [19]): 0.51%; ID/g (Rattus norvegicus [23]): 0.55%; ID/g (Rattus norvegicus [24]): 149.9%; ID/g (Rattus norvegicus [25]): 75.3%; ID/g (Rattus norvegicus [26]): 2.58%; ID/g (Rattus norvegicus [27]): 5.44%; RBA [28]: 40.1; uterus/blood %ID/g ratio (Rattus norvegicus [29]): 1.2%
3 | C[C@]12CC[C@@H]3c4cc(F)c(O)cc4CC[C@H]3[C@@H]1CC[C@@]2(O)/C=C/I | 0.06 | 0.25 | 0.56 | 0.05 | 0.08 | 0.52 | 0.37 | 0.34 | 0.48 | 6.2 | 2.21 | 1.15 | 0.49 | 0.29 | 5.3 | 1 | 22 | 0.27 | 2.39 | 1.58 | ID/g (Rattus norvegicus [23]): 0.57%; ID/g (Rattus norvegicus [24]): 43.46%; ID/g (Rattus norvegicus [25]): 39.1%; ID/g (Rattus norvegicus [26]): 3.86%; ID/g (Rattus norvegicus [27]): 0.53%; RBA [28]: 30.4; uterus/blood %ID/g ratio (Rattus norvegicus [29]): 1.09%
4 | CO[C@H]1C[C@@]2(C)[C@@H](CC[C@@]2(O)/C=C\I)[C@@H]2CCc3cc(O)c(F)cc3[C@H]21 | – | – | – | – | – | – | – | – | – | – | – | – | – | – | – | – | – | – | – | – | ID/g (Rattus norvegicus [30]): 0.17%
5 | CO[C@H]1C[C@@]2(C)[C@@H](CC[C@@]2(O)/C=C/I)[C@@H]2CCc3c(ccc(O)c3F)[C@H]21 | – | – | – | – | – | – | – | – | – | – | – | – | – | – | – | – | – | – | – | – | ID/g (Rattus norvegicus [30]): 0.1%
6 | C[C@]12CC[C@@H]3c4ccc(O)c(F)c4CC[C@H]3[C@@H]1CC[C@@]2(O)/C=C/I | 0.08 | 0.26 | 0.51 | 0.1 | 0.16 | 0.77 | 0.31 | 1.82 | 0.57 | 55.9 | 5.42 | 9.01 | 0.81 | 0.26 | 29.1 | 3.75 | 65.69 | 0.17 | 1.67 | 0.59 | Uterus to nontarget tissue (spleen, muscle, lungs) uptake ratio (Rattus norvegicus [13]): 11.38%; uterus-to-nontarget tissue uptake ratio (Rattus norvegicus [19]): 1.17%; ID/g (Rattus norvegicus [23]): 0.59%; ID/g (Rattus norvegicus [24]): 208%; ID/g (Rattus norvegicus [25]): 128%; ID/g (Rattus norvegicus [26]): 3.06%; ID/g (Rattus norvegicus [27]): 4.24%; RBA [28]: 58.7; uterus/blood %ID/g ratio (Rattus norvegicus [29]): 1.02%
